ChEMBL document CHEMBL4024754, “Development of Potent, Protease-Resistant Agonists of the Parathyroid Hormone Receptor with Broad β Residue Distribution” (J Med Chem, 2017)
One block for each molecule: values may come before it. Active and inactive are the calls of the source. No cut-off for these calls is given here. Peptide text beside a SMILES is read from it. * marks the point of attachment. ACPC(1S,2S) = N[C@H]1CCC[C@@H]1C(=O)*

Columns and labels:
Assay type in all cases: functional, cell-based
[1] = molecular target: T1, Parathyroid hormone/parathyroid hormone-related peptide receptor (Homo sapiens, UniProt Q03431); assay: Agonist activity at human PTH1 receptor expressed in human GP2.3 cells assessed as induction of cAMP after 12 to 20 mins by luciferase reporter gene assay
T1 sequence (Q03431 whole entry): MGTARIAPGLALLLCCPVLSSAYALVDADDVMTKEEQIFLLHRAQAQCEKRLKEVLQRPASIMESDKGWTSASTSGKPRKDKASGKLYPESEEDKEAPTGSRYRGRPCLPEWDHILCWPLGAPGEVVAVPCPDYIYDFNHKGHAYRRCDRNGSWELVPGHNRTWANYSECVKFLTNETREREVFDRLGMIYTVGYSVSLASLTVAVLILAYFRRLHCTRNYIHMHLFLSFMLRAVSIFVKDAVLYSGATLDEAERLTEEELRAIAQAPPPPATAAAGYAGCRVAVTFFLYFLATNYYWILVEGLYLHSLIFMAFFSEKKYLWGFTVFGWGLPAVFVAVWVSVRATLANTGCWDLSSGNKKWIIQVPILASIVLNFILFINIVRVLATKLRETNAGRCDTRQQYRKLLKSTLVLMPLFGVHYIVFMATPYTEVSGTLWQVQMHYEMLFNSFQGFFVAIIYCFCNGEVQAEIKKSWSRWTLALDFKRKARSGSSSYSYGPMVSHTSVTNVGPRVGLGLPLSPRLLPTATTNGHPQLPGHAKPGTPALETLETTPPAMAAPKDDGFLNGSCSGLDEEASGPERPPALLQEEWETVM

[2] = molecular target: T2, Parathyroid hormone/parathyroid hormone-related peptide receptor (Homo sapiens) (UniProt Q03431); assay: Agonist activity at human PTH1 receptor expressed in human GP2.3 cells assessed as induction of cAMP after 12 to 20 mins by luciferase reporter gene assay relative to PTH(1 to 34 residues)-NH2
T2 sequence (whole entry): T1 sequence (Q03431 whole entry)

[3] = molecular target: T2, Parathyroid hormone/parathyroid hormone-related peptide receptor (Homo sapiens); assay: Agonist activity at extracellular domain truncate human PTH1 receptor expressed in GD5 cells assessed as induction of cAMP after 12 to 20 mins by luciferase reporter gene assay
In short: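 HEK293-derived lines stably expressing Glosensor cAMP reporter plus full-length human PTHR1 (GP2.3) or ECD-truncated PTHR1 (GD5). Confluent monolayers preincubated at room temperature in CO2-independent medium with 0.5 mM D-luciferin until baseline stable (30 min), then varied agonist concentrations added. Maximal luminescence (12−20 min) used for sigmoidal variable-slope fits.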

EC50 ([1]; read-out: EC50): 0.12 nM | fold change (FC) [2]: 1.3 | Activity [3]: Active
SMILES: CC[C@H](C)[C@H](NC(=O)[C@H](CCC(=O)O)NC(=O)[C@H](CO)NC(=O)[C@@H](NC(=O)[C@@H](N)CO)C(C)C)C(=O)N[C@@H](CCC(N)=O)C(=O)N[C@H]1CCC[C@@H]1C(=O)N[C@@H](CCSC)C(=O)N[C@@H](Cc1cnc[nH]1)C(=O)N[C@@H](CC(N)=O)C(=O)N[C@@H](CC(C)C)C(=O)NCC(=O)N[C@@H](CCCCN)C(=O)N[C@@H](Cc1cnc[nH]1)C(=O)N[C@@H](CC(C)C)C(=O)N[C@@H](CC(N)=O)C(=O)N[C@@H](CO)C(=O)N[C@@H](CCSC)C(=O)N[C@@H](CCC(=O)O)C(=O)N[C@@H](CCCNC(=N)N)C(=O)N[C@H](C(=O)N[C@@H](CCC(=O)O)C(=O)N[C@@H](Cc1c[nH]c2ccccc12)C(=O)N[C@@H](CC(C)C)C(=O)N[C@@H](CCCNC(=N)N)C(=O)N[C@@H](CCCCN)C(=O)N[C@@H](CCCCN)C(=O)N[C@@H](CC(C)C)C(=O)N[C@@H](CCC(N)=O)C(=O)N[C@@H](CC(=O)O)C(=O)N[C@H](C(=O)N[C@@H](Cc1cnc[nH]1)C(=O)N[C@@H](CC(N)=O)C(=O)N[C@@H](Cc1ccccc1)C(N)=O)C(C)C)C(C)C

EC50 ([1]; read-out: EC50): 0.15 nM | fold change (FC) [2]: 1.6 | Activity [3]: Active
SMILES: CC[C@H](C)[C@H](NC(=O)[C@H](CCC(=O)O)NC(=O)[C@H](CO)NC(=O)[C@@H](NC(=O)[C@H]1CCC[C@@H]1N)C(C)C)C(=O)N[C@@H](CCC(N)=O)C(=O)N[C@@H](CC(C)C)C(=O)N[C@@H](CCSC)C(=O)N[C@@H](Cc1cnc[nH]1)C(=O)N[C@@H](CC(N)=O)C(=O)N[C@@H](CC(C)C)C(=O)NCC(=O)N[C@@H](CCCCN)C(=O)N[C@@H](Cc1cnc[nH]1)C(=O)N[C@@H](CC(C)C)C(=O)N[C@@H](CC(N)=O)C(=O)N[C@@H](CO)C(=O)N[C@@H](CCSC)C(=O)N[C@@H](CCC(=O)O)C(=O)N[C@@H](CCCNC(=N)N)C(=O)N[C@H](C(=O)N[C@@H](CCC(=O)O)C(=O)N[C@@H](Cc1c[nH]c2ccccc12)C(=O)N[C@@H](CC(C)C)C(=O)N[C@@H](CCCNC(=N)N)C(=O)N[C@@H](CCCCN)C(=O)N[C@@H](CCCCN)C(=O)N[C@@H](CC(C)C)C(=O)N[C@@H](CCC(N)=O)C(=O)N[C@@H](CC(=O)O)C(=O)N[C@H](C(=O)N[C@@H](Cc1cnc[nH]1)C(=O)N[C@@H](CC(N)=O)C(=O)N[C@@H](Cc1ccccc1)C(N)=O)C(C)C)C(C)C ({ACPC(1S,2S)}-VSEIQLMHNLGKHLNSMERVEWLRKKLQDVHNF-NH2)

EC50 ([1]; read-out: EC50): 0.34 nM | fold change (FC) [2]: 3.7 | Activity [3]: Active
SMILES: CC[C@H](C)[C@H](NC(=O)[C@H](CCC(=O)O)NC(=O)[C@H](CO)NC(=O)[C@@H](NC(=O)[C@@H](N)CO)C(C)C)C(=O)N[C@H]1CCC[C@@H]1C(=O)N[C@@H](CC(C)C)C(=O)N[C@@H](CCSC)C(=O)N[C@@H](Cc1cnc[nH]1)C(=O)N[C@@H](CC(N)=O)C(=O)N[C@@H](CC(C)C)C(=O)NCC(=O)N[C@@H](CCCCN)C(=O)N[C@@H](Cc1cnc[nH]1)C(=O)N[C@@H](CC(C)C)C(=O)N[C@@H](CC(N)=O)C(=O)N[C@@H](CO)C(=O)N[C@@H](CCSC)C(=O)N[C@@H](CCC(=O)O)C(=O)N[C@@H](CCCNC(=N)N)C(=O)N[C@H](C(=O)N[C@@H](CCC(=O)O)C(=O)N[C@@H](Cc1c[nH]c2ccccc12)C(=O)N[C@@H](CC(C)C)C(=O)N[C@@H](CCCNC(=N)N)C(=O)N[C@@H](CCCCN)C(=O)N[C@@H](CCCCN)C(=O)N[C@@H](CC(C)C)C(=O)N[C@@H](CCC(N)=O)C(=O)N[C@@H](CC(=O)O)C(=O)N[C@H](C(=O)N[C@@H](Cc1cnc[nH]1)C(=O)N[C@@H](CC(N)=O)C(=O)N[C@@H](Cc1ccccc1)C(N)=O)C(C)C)C(C)C

EC50 [1]: Not Active | Activity [3]: Active
SMILES: CC[C@H](C)[C@H](NC(=O)[C@H]1CCC[C@@H]1NC(=O)[C@H](CO)NC(=O)[C@@H](NC(=O)[C@@H](N)CO)C(C)C)C(=O)N[C@@H](CCC(N)=O)C(=O)N[C@@H](CC(C)C)C(=O)N[C@@H](CCSC)C(=O)N[C@@H](Cc1cnc[nH]1)C(=O)N[C@@H](CC(N)=O)C(=O)N[C@@H](CC(C)C)C(=O)NCC(=O)N[C@@H](CCCCN)C(=O)N[C@@H](Cc1cnc[nH]1)C(=O)N[C@@H](CC(C)C)C(=O)N[C@@H](CC(N)=O)C(=O)N[C@@H](CO)C(=O)N[C@@H](CCSC)C(=O)N[C@@H](CCC(=O)O)C(=O)N[C@@H](CCCNC(=N)N)C(=O)N[C@H](C(=O)N[C@@H](CCC(=O)O)C(=O)N[C@@H](Cc1c[nH]c2ccccc12)C(=O)N[C@@H](CC(C)C)C(=O)N[C@@H](CCCNC(=N)N)C(=O)N[C@@H](CCCCN)C(=O)N[C@@H](CCCCN)C(=O)N[C@@H](CC(C)C)C(=O)N[C@@H](CCC(N)=O)C(=O)N[C@@H](CC(=O)O)C(=O)N[C@H](C(=O)N[C@@H](Cc1cnc[nH]1)C(=O)N[C@@H](CC(N)=O)C(=O)N[C@@H](Cc1ccccc1)C(N)=O)C(C)C)C(C)C

The next lines start with the molecule.

SMILES: CC[C@H](C)[C@H](NC(=O)[C@H](CCC(=O)O)NC(=O)[C@H](CO)NC(=O)[C@@H](NC(=O)[C@@H](N)CO)C(C)C)C(=O)N[C@@H](CCC(N)=O)CC(=O)N[C@@H](CC(C)C)C(=O)N[C@@H](CCSC)C(=O)N[C@@H](Cc1cnc[nH]1)C(=O)N[C@@H](CC(N)=O)C(=O)N[C@@H](CC(C)C)C(=O)NCC(=O)N[C@@H](CCCCN)C(=O)N[C@@H](Cc1cnc[nH]1)C(=O)N[C@@H](CC(C)C)C(=O)N[C@@H](CC(N)=O)C(=O)N[C@@H](CO)C(=O)N[C@@H](CCSC)C(=O)N[C@@H](CCC(=O)O)C(=O)N[C@@H](CCCNC(=N)N)C(=O)N[C@H](C(=O)N[C@@H](CCC(=O)O)C(=O)N[C@@H](Cc1c[nH]c2ccccc12)C(=O)N[C@@H](CC(C)C)C(=O)N[C@@H](CCCNC(=N)N)C(=O)N[C@@H](CCCCN)C(=O)N[C@@H](CCCCN)C(=O)N[C@@H](CC(C)C)C(=O)N[C@@H](CCC(N)=O)C(=O)N[C@@H](CC(=O)O)C(=O)N[C@H](C(=O)N[C@@H](Cc1cnc[nH]1)C(=O)N[C@@H](CC(N)=O)C(=O)N[C@@H](Cc1ccccc1)C(N)=O)C(C)C)C(C)C
fold change (FC) [2]: 160 | Activity [3]: Active

SMILES: CC[C@H](C)[C@H](NC(=O)[C@H](CCC(=O)O)NC(=O)[C@H](CO)NC(=O)C[C@@H](NC(=O)[C@@H](N)CO)C(C)C)C(=O)N[C@@H](CCC(N)=O)C(=O)N[C@@H](CC(C)C)C(=O)N[C@@H](CCSC)C(=O)N[C@@H](Cc1cnc[nH]1)C(=O)N[C@@H](CC(N)=O)C(=O)N[C@@H](CC(C)C)C(=O)NCC(=O)N[C@@H](CCCCN)C(=O)N[C@@H](Cc1cnc[nH]1)C(=O)N[C@@H](CC(C)C)C(=O)N[C@@H](CC(N)=O)C(=O)N[C@@H](CO)C(=O)N[C@@H](CCSC)C(=O)N[C@@H](CCC(=O)O)C(=O)N[C@@H](CCCNC(=N)N)C(=O)N[C@H](C(=O)N[C@@H](CCC(=O)O)C(=O)N[C@@H](Cc1c[nH]c2ccccc12)C(=O)N[C@@H](CC(C)C)C(=O)N[C@@H](CCCNC(=N)N)C(=O)N[C@@H](CCCCN)C(=O)N[C@@H](CCCCN)C(=O)N[C@@H](CC(C)C)C(=O)N[C@@H](CCC(N)=O)C(=O)N[C@@H](CC(=O)O)C(=O)N[C@H](C(=O)N[C@@H](Cc1cnc[nH]1)C(=O)N[C@@H](CC(N)=O)C(=O)N[C@@H](Cc1ccccc1)C(N)=O)C(C)C)C(C)C
fold change (FC) [2]: 3.2 | Activity [3]: Active

SMILES: CC[C@H](C)[C@H](NC(=O)[C@H](CCC(=O)O)NC(=O)[C@H](CO)NC(=O)[C@@H](NC(=O)[C@@H](N)CO)C(C)C)C(=O)N[C@@H](CCC(N)=O)C(=O)N[C@@H](CC(C)C)C(=O)N[C@@H](CCSC)C(=O)N[C@H]1CNC[C@@H]1C(=O)N[C@@H](CC(N)=O)C(=O)N[C@@H](CC(C)C)C(=O)NCC(=O)N[C@@H](CCCCN)C(=O)N[C@@H](Cc1cnc[nH]1)C(=O)N[C@@H](CC(C)C)C(=O)N[C@@H](CC(N)=O)C(=O)N[C@@H](CO)C(=O)N[C@@H](CCSC)C(=O)N[C@@H](CCC(=O)O)C(=O)N[C@@H](CCCNC(=N)N)C(=O)N[C@H](C(=O)N[C@@H](CCC(=O)O)C(=O)N[C@@H](Cc1c[nH]c2ccccc12)C(=O)N[C@@H](CC(C)C)C(=O)N[C@@H](CCCNC(=N)N)C(=O)N[C@@H](CCCCN)C(=O)N[C@@H](CCCCN)C(=O)N[C@@H](CC(C)C)C(=O)N[C@@H](CCC(N)=O)C(=O)N[C@@H](CC(=O)O)C(=O)N[C@H](C(=O)N[C@@H](Cc1cnc[nH]1)C(=O)N[C@@H](CC(N)=O)C(=O)N[C@@H](Cc1ccccc1)C(N)=O)C(C)C)C(C)C
EC50 [1]: Not Active | Activity [3]: Active
